Assay results gathered from unrelated publications.
Compare with care: the assays were run in different laboratories.
Effect on: enzyme activity
Mode: inhibitor
CDK5 with p25: Cyclin-dependent kinase 5, with p25 (CDK5, Homo sapiens, UniProt Q00535)

CCN(CC)c1ccc(C2=NNC(=O)CC2C)cc1[N+](=O)[O-] (stereo not shown)
remaining activity (CDK5 with p25; 10 µM): 113%

COc1cc(Cl)c(C(=O)N[C@@H](CN[C@H]2CC[C@@H](N)CC2)Cc2ccc(C#N)cc2)cc1-c1ccc(CN[C@H](C)c2ccc(C)cc2)o1
remaining activity (CDK5 with p25; 1 µM): 102%

O=C(Nc1cnn(-c2csc(C(=O)NC3COC3)c2)c1)Nc1c(F)cccc1Cl
remaining activity (CDK5 with p25; 5 µM): 88.2%

CC[C@H](C)[C@H](NC(=O)[C@H](CCC(N)=O)NC(=O)[C@H](CC(C)C)NC(=O)[C@H](CCSC)NC(=O)[C@H](CCCCN)NC(=O)[C@H](CO)NC(=O)[C@H](CO)NC(=O)[C@H](CCSC)NC(=O)[C@H](CC(C)C)NC(=O)[C@H](CC(N)=O)NC(=O)[C@@H](NC(=O)[C@@H](NC(=O)[C@H](CO)NC(=O)[C@H](CC(C)C)NC(=O)[C@H](CS)NC(=O)[C@H](CCCNC(=N)N)NC(=O)[C@H](CC(=O)O)NC(=O)[C@H](Cc1c[nH]c2ccccc12)NC(=O)[C@H](Cc1ccccc1)NC(=O)[C@H](C)NC(=O)[C@H](CCC(=O)O)NC(=O)[C@@H](N)CCCCN)C(C)C)[C@@H](C)CC)C(=O)N[C@@H](CC(N)=O)C(=O)N[C@@H](C)C(=O)O
remaining activity (CDK5 with p25; radiometric; 250 µM; 20 min): 41%

Cc1sc(C(=O)NC2COC2)cc1-n1cc(NC(=O)Nc2c(F)cccc2Cl)cn1
remaining activity (CDK5 with p25; 10 µM): 97.6%

CC(C)(O)[C@H]1CC[C@H](Nc2ccc3ncc(-c4cccc(C(F)(F)F)c4)n3n2)CC1
remaining activity (CDK5 with p25; 1 µM): 92.2%

Cc1cnc(NC2CCOCC2)nc1-n1cnc(C(=O)NC(CN)c2cc(F)cc(Cl)c2)c1 (stereo not shown)
remaining activity (CDK5 with p25; radiometric; 1 µM): 2%

CC(C)(C)c1nc2c(s1)c1nc(N)ncc1c1ccc(NS(=O)(=O)c3c(F)cccc3F)c(F)c12
remaining activity (Cyclin-dependent kinase 5, with p35 (CDK5, Homo sapiens, UniProt Q00535); radiometric; 1 µM): 77%

O=C(Nc1cnn(-c2csc(C(=O)NC3COC3)c2)c1)Nc1ccccc1Cl
remaining activity (CDK5 with p25; 5 µM): 101%

CCCOc1ccc(OC)c(F)c1C(=O)c1ccc(C(=O)N[C@@H]2CNC[C@H]2NC(=O)c2ccc3[nH]ncc3c2)cc1
remaining activity (CDK5 with p25; 50 nM): 114%
